Results reported in ChEMBL document CHEMBL1921671, “Benzisothiazolinone as a useful template for the design of new monoacylglycerol lipase inhibitors: investigation of the target residues and comparison with octhilinone” (Bioorg Med Chem Lett, 2011).
Positions count from the first letter of the chain named. Calls of active or inactive are those of the source. No cut-off for these calls is given here.

Key:
[1] = target: T1, Monoglyceride lipase (Homo sapiens, UniProt Q99685); experiment: Inhibition of human recombinant MAGL assessed as [3H]oleoylglycerol hydrolysis after 10 mins by liquid scintillation counting
T1 sequence (Q99685 whole entry): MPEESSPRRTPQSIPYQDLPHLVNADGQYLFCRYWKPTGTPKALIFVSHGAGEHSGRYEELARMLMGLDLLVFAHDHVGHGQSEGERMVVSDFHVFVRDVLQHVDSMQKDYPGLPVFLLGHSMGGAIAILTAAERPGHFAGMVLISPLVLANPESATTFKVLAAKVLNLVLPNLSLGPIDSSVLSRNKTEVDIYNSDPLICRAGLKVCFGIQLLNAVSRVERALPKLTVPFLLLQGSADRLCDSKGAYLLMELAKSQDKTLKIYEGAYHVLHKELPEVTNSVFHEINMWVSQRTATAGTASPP
How it was run: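 Purified recombinant human MAGL, 5 ng, in 50 mM Tris pH 8.0 with 0.1% BSA, preincubated with […]. Substrate [3H]-2-oleoylglycerol at 10 µM final in Tris pH 8.0 with 0.6% BSA. Reaction run 10 min at 37 °C and stopped with ice-cold 1:1 methanol/chloroform, then centrifuged. Aqueous-phase radioactivity counted by liquid scintillation; no-enzyme blanks subtracted.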

[2] = target: T1, Monoglyceride lipase; experiment: Inhibition of human recombinant MAGL assessed as inhibition of 2-oleoylglycerol hydrolysis preincubated for 10 mins by LC/MS analysis
[3] = target: T2, Fatty-acid amide hydrolase 1 (Homo sapiens, UniProt O00519); experiment: Inhibition of human recombinant FAAH assessed as conversion of [3H]AEA to [3H]ethanolamine after 10 mins by liquid scintillation counting
T2 sequence (O00519 whole entry): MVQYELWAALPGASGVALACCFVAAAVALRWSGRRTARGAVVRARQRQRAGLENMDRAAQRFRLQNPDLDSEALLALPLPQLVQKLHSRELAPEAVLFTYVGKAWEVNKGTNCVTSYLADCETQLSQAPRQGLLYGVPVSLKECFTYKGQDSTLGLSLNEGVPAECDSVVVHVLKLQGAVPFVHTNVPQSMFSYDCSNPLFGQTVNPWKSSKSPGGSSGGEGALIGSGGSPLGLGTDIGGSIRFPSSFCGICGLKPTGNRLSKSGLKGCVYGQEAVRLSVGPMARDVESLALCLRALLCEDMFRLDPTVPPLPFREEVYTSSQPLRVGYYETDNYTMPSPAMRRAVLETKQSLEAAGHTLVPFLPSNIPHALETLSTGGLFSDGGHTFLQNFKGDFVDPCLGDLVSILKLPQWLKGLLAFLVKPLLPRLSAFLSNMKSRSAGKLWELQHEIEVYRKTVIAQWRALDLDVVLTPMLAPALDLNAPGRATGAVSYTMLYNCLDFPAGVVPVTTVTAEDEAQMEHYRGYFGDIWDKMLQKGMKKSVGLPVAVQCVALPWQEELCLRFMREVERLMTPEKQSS

[4] = species on record: Homo sapiens; experiment: Selectivity ratio of IC50 for human recombinant FAAH to IC50 for human recombinant MAGL by liquid scintillation counting
[5] = tested on: T3, Monoglyceride lipase (Homo sapiens), Q99685 [C242A]; experiment: Inhibition of human MAGL C242A mutant
T3 sequence (whole entry): T1 sequence (Q99685 whole entry) with C242A

[6] = target: T4, Monoglyceride lipase (Homo sapiens) (UniProt Q99685); experiment: Inhibition of human recombinant MAGL assessed as [3H]oleoylglycerol hydrolysis at 10^-5 M preincubated for 5 mins measured after 15 mins by liquid scintillation counting in the presence of dithiothreitol
T4 sequence (whole entry): T1 sequence (Q99685 whole entry)

[7] = tested on: T5, Monoglyceride lipase (Homo sapiens), Q99685 [C208A]; experiment: Inhibition of human MAGL C208A mutant
T5 sequence (whole entry): T1 sequence (Q99685 whole entry) with C208A

[8] = tested on: T6, Monoglyceride lipase (Homo sapiens), Q99685 [C201A]; experiment: Inhibition of human MAGL C201A mutant
T6 sequence (whole entry): T1 sequence (Q99685 whole entry) with C201A

[9] = target: T4, Monoglyceride lipase (Homo sapiens); experiment: Inhibition of human recombinant MAGL assessed as [3H]oleoylglycerol hydrolysis preincubated for 10 mins at 37 degC by liquid scintillation counting
How it was run: (§1)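 Purified recombinant human MAGL (5 ng; 50 mM Tris pH 8.0, 0.1% BSA) preincubated with inhibitor at the line's time and temperature. Then incubated 10 min at 37 °C with 2-OG (10 µM final; [3H]-2-OG 50,000 dpm; Tris pH 8.0 with 0.6% BSA). Stopped with ice-cold methanol:chloroform 1:1 and centrifuged. Aqueous-phase radioactivity counted by liquid scintillation. No-enzyme blanks subtracted.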

[10] = target: T4, Monoglyceride lipase (Homo sapiens); experiment: Inhibition of human recombinant MAGL assessed as [3H]oleoylglycerol hydrolysis preincubated for 30 mins at 37 degC by liquid scintillation counting; how it was run: as §1
[11] = Selectivity ratio of IC50 for rat MAGL to IC50 for human MAGL
[12] = target: T4, Monoglyceride lipase (Homo sapiens); experiment: Inhibition of human recombinant MAGL assessed as inhibition of [3H]oleoylglycerol hydrolysis preincubated for 30 mins at room temperature by liquid scintillation counting; how it was run: as §1
[13] = target: T4, Monoglyceride lipase (Homo sapiens); experiment: Inhibition of human recombinant MAGL assessed as [3H]oleoylglycerol hydrolysis preincubated for 10 mins at room temperature by liquid scintillation counting; how it was run: as §1
[14] = species on record: Homo sapiens; experiment: Selectivity ratio of IC50 for human recombinant FAAH to IC50 for human recombinant MAGL by liquid scintillation counting of radiolabeled 2-OG hydrolysis
[15] = tested on: T7, Monoglyceride lipase (Homo sapiens), Q99685 [C201A,C208A,C242A]; experiment: Inhibition of human MAGL C201A/C208A/C242A mutant
T7 sequence (whole entry): T1 sequence (Q99685 whole entry) with C201A, C208A, C242A

[16] = target: T8, Fatty-acid amide hydrolase 1 (Homo sapiens) (UniProt O00519); experiment: Inhibition of human recombinant FAAH assessed as conversion of [3H]AEA to [3H]ethanolamine at 1 mM after 10 mins by liquid scintillation counting
T8 sequence (whole entry): T2 sequence (O00519 whole entry)

[17] = target: T4, Monoglyceride lipase (Homo sapiens); experiment: Inhibition of human recombinant MAGL assessed as [3H]oleoylglycerol hydrolysis at 1 mM after 10 mins by liquid scintillation counting
How it was run: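 Single-concentration test at 10^-3 M against purified recombinant human MAGL, 5 ng. Inhibitor preincubated 10 min at 37 °C. [3H]-2-oleoylglycerol at 10 µM final hydrolysed 10 min at 37 °C in 50 mM Tris pH 8.0 with BSA. Reaction quenched with cold methanol/chloroform. Aqueous-layer radioactivity read by scintillation, blanks subtracted, and result expressed as % inhibition.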

[18] = target: T9, Monoglyceride lipase (Rattus norvegicus, UniProt Q8R431); experiment: Inhibition of rat recombinant N-terminal his-tagged MAGL expressed in Escherichia coli DH5alpha assessed as 2-oleoylglycerol hydrolysis after 10 mins by LC/MS analysis
T9 sequence (Q8R431 whole entry): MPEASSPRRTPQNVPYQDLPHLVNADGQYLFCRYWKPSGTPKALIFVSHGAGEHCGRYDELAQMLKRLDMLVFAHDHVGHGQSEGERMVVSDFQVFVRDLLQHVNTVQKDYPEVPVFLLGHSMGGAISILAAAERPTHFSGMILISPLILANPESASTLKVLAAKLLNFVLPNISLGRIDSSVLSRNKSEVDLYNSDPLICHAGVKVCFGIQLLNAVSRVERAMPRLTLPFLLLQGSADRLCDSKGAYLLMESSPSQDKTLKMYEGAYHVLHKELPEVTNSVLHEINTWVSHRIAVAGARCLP

IC50 [1] | IC50 [3] | Ratio IC50 [4] | inhibition [16] | inhibition [17] | SMILES | further results
67.9 µM | 31.6 µM | 0.47 |  |  | CCCCCCCCOc1noc2ccccc12 | 
 |  |  | 43% | 55% | CCCCCCCCOc1nsc2ccccc12 | 
 | 129 µM |  |  | 26% | CCCCCCCCn1c(=O)oc2ccccc21 | 
1.66 µM | 35.2 µM | 21.2 |  |  | CCCCCCCCn1sc2ccccc2c1=O | inhibition [5]: inactive; inhibition [6]: inactive; inhibition [7]: Active; inhibition [8]: inactive; inhibition [9]: Active; inhibition [10]: Active; Ratio IC50 [11]: 11; IC50 [2]: 0.66 µM; inhibition [12]: Active; inhibition [13]: Active; Ratio IC50 [14]: 53; inhibition [15]: inactive; IC50 [18]: 0.059 µM
 | 309 µM |  |  | 72% | CCCCCCCCn1c(=O)sc2ccccc21 | 
0.41 µM | 30 µM | 73 |  |  | O=c1c2ccccc2sn1Cc1ccc(-c2ccccc2)cc1 | 
 |  |  | 50% | inactive | c1ccc(-c2ccc(COc3nsc4ccccc34)cc2)cc1 | 
 |  |  | inactive | inactive | CCCCCCCCN1Cc2ccccc2C1=O | 
275 µM | 44.7 µM | 0.16 |  |  | CCCCCCCCn1oc2ccccc2c1=O | 
 |  |  | inactive | inactive | CCCCCCCCN1C(=O)c2ccccc2C1=O | 

SMILES | IC50 [1] | IC50 [3] | Ratio IC50 [4] | inhibition [16] | inhibition [17] | further results
CCCCCCCCn1sccc1=O [OCTHILINONE] | 1.09 µM | 18.9 µM |  |  |  | IC50 [2]: 0.14 µM
CCCCCCCCN1SCCC1=O |  |  | 17.3 |  |  | inhibition [5]: inactive; inhibition [6]: inactive; inhibition [7]: inactive; inhibition [8]: inactive; inhibition [9]: Active; inhibition [10]: Active; Ratio IC50 [11]: 1.5; inhibition [12]: Active; inhibition [13]: Active; Ratio IC50 [14]: 53; inhibition [15]: inactive
